Most compounds without a hit are left out; they make up all but 2.3% or so of the library.
ATG4B inh: ATG4B (human) cysteine protease inhibition; Q9Y4P1; ATG4B cleavage of LC3-PLA2, NBD-HPC fluorescence, 1 h; inhibition, % at 8.33 µM; 0.51% of 340,000 active; in the data active means inhibition above about 40%
SR-BI DiI inh: inhibitors of mouse SR-BI mediated HDL lipid uptake; Q61009; ldlA[mSR-BI] CHO cells, DiI-HDL uptake fluorescence, 3 h; inhibition, % at 12.5 µM; 0.96% of 320,000 active; AID 488896;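 active means mean replicate inhibition of at least 70% and a set share of replicates each scoring 70 or more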;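 further: 0% = median of neutral control wells and 100% = median of positive control wells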
Target sequence (Q61009 whole entry, looked up): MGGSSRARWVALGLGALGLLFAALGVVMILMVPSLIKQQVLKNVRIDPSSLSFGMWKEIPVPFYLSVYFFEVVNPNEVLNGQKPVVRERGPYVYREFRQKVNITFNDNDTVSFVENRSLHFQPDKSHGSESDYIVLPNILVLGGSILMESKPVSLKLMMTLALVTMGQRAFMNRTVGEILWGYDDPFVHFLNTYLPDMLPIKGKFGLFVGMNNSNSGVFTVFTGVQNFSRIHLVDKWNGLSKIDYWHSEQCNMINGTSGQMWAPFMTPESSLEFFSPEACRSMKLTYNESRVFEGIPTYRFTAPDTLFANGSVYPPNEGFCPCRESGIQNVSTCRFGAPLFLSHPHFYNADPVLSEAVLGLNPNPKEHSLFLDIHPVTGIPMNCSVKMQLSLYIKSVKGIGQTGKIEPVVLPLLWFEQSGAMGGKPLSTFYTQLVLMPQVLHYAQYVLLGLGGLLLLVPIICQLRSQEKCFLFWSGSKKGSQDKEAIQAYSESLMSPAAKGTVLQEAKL
CAL PDZ FP-1: human CAL PDZ-peptide interaction inhibition; Q9HD26; purified CAL PDZ, TMR-peptide fluorescence polarization, 1 h; inhibition, % at 20 µM; 0.02% of 330,000 active;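 active means highest replicate inhibition of at least 40%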;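 further: plate controls were DMSO neutral control wells for no effect and unlabeled competitor peptide control wells for full effect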
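material = purified tagged CAL PDZ domain construct (CerCALP) | buffer or medium = sodium phosphate/NaCl buffer pH 7.4 with TCEP, IgG, Thesit | reagent = TMR-labelled reporter peptide T*-PRC34 bound in PDZ groove | incubation = 1 h room-temperature incubation prior to read | measured by = fluorescence polarization (mP) | evaluation = percent inhibition from loss of millipolarization | control set = unlabelled peptide and DMSO controls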
SR-BI DiI-HDL act: enhances SR-BI lipid uptake from DiI-HDL | activation, % at 12.5 µM | 0.096% of 320,000 active | CHO ldlA[mSR-BI] cells, DiI-HDL uptake fluorescence, 3 h; 100 = double the neutral-control signal | AID 504775;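 active means mean replicate activation of at least 60% and every replicate at or above 60%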;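 further: 0% = median plate neutral-control signal and 100% = twice that signal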
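Test system: SR-BI-overexpressing, LDLR-lacking CHO cells. Measured by: DiI fluorescence, bottom read. Medium: Ham's F12 with 0.5% BSA, HEPES 25 mM, pH 7.4. Timing: 3 h uptake period with compound, 37 °C.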
CAL PDZ FP-2: inhibitors of human CAL PDZ peptide binding; 0.92% of 300,000 active; Q9HD26; purified CAL PDZ, TMR-peptide fluorescence polarization, 1 h; inhibition, % at 24.9 µM;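 active means mean inhibition of at least 30% with at least half of replicates also reaching 30%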;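 further: 0% = DMSO neutral control and 100% = excess unlabeled competitor peptide PRC23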
Starred values were filed as active, the others as inactive; x = not tested or not shown.

SMILES	ATG4B inh	SR-BI DiI inh	CAL PDZ FP-1	SR-BI DiI-HDL act	CAL PDZ FP-2
Cc1nc(/C=[N+](\[O-])C(C)(C)/C=N/O)n(O)c1C	-6	-12	0	12	59*
CN(C)CCNC=C(C(=O)Nc1ccc(Cl)cc1Cl)C(=O)Nc1ccc(Cl)cc1Cl	7	-82	-2	82*	-4
CCN(CC)CCCN1C(=O)C(O)=C(C(=O)c2ccco2)C1c1ccc(OC(C)C)cc1 (stereo not given)	-9	-38	-2	38	88*
CCOC(=O)N1CCN(C(=O)CNCc2cccs2)CC1	-6	-17	-2	17	47*
COc1cc(C(=O)Nc2cccc(C(C)=O)c2)cc(OC)c1OC	-2	30	0	-30	x
CC1CCc2c(nc3ncnn3c2NCCc2ccccc2F)C1 (stereo not given)	-4	73*	-1	-73	-4
CC(=O)c1cccc(N=Nc2c(-c3ccccc3)[nH]n(-c3ccccc3)c2=O)c1	-6	100*	0	-100	x
COCCN(C(=O)COC(=O)c1cccnc1SC)c1c(N)n(Cc2ccccc2)c(=O)[nH]c1=O	-7	-7	0	7	-2
Nc1ccc(C(=O)n2c3ccccc3c3ccccc32)cc1	-1	91*	x	-91	0
O=c1cc(N2CCN(c3ccc(F)cc3)CC2)[nH]c(=O)n1Cc1ccc(F)cc1	0	0	0	0	0
Cc1cnc(C(=O)Oc2c(C)ccc(C)c2C)cn1	3	3	-3	-3	-3
CNc1c(NS(=O)(=O)c2cc(Cl)ccc2OC)c(=O)oc2ccccc12	-1	6	-2	-6	-23
COc1cc(C(=S)N2CCOCC2)ccc1OC(=O)c1ccccc1[N+](=O)[O-]	-12	24	0	-24	-4
CC1CN(C(=O)CCNC(=O)c2ccc(Br)cc2)CC(C)O1 (stereo not given)	-7	-6	-2	6	0
Cc1cc(S(=O)(=O)N2CCC3(CC2)OCCN3S(=O)(=O)c2cccs2)ccc1F	3	7	-2	-7	13
CCOC(=O)N1CCN(C(=S)NC(=O)c2cncc(Br)c2)CC1	-1	-69	-2	69*	-2
COc1ccc(/C=C(/C#N)C(=O)Nc2ccc(C)cc2C)cc1C(=O)O	-5	-66	0	66*	0
Cc1cc(C(=O)NNC(=O)c2ccccc2F)c2ccccc2n1	8	-3	1	3	x
CC1CCN(Cc2nnnn2CCCC(=O)N(C)C(C)c2ccccn2)CC1 (stereo not given)	-1	-10	0	10	-4
COC(=O)c1sc(-c2ccc(Cl)cc2)cc1NC(=O)COCC(=O)O	5	3	-4	-3	48*
CC(=O)N1c2c(cc(Br)cc2S(=O)(=O)N2CCCCC2)CC1C (stereo not given)	-5	-16	-3	16	-1
CCOc1cc(/C=C2/C(=N)N3C=CSC3=NC2=O)ccc1OCCCOc1ccccc1C	-2	102*	-2	-102	-1
Cc1cc(=O)oc2ccc(OCc3ccccc3)cc12	-3	30	0	-30	-7
CCS(=O)(=O)c1nc(S(=O)(=O)c2ccc(Cl)cc2)c(NCCCN2CCCC2=O)s1	0	2	-1	-2	-2
CC1CN(C(=O)c2c(Br)cnn2C)CC(C)O1 (stereo not given)	7	-22	-1	22	-2
SMILES	ATG4B inh	SR-BI DiI inh	CAL PDZ FP-1	SR-BI DiI-HDL act	CAL PDZ FP-2
CC(C)Sc1nc2c(c(=O)n1C)SC(C)C2 (stereo not given)	0	-183	0	183*	x
C/C(CC(=O)Nc1ccccc1Br)=N\NC(=O)C(=O)N1CCCC1	-5	-24	0	24	108*
CCOc1ccc(/C=C/C2=CC(C)(C)NC(=S)N2)cc1	-14	69	-3	-69	-3
O=C(NN=Cc1cc(=O)[nH]c(=O)[nH]1)c1ccncc1	-3	-4	-1	4	-4
O=C(N/N=C\c1cc(Cl)ccc1O)c1ccc(S(=O)(=O)N2CCCCC2)cc1	-2	135*	-1	-135	x
O=C(Nc1nncs1)C12CC3CC(CC(Cl)(C3)C1)C2	3	-36	-1	36	-6
